Source: PubChem BioAssay AID504425 (Johns Hopkins Ion Channel Center, 2011)
Activity calls are given as the source filed them.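 The calls were made as follows: active = compound that lowers Cav3.3 T-type calcium current at some tested dose and yields a usable dose response curve; inactive = the rest.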

Target: Voltage-dependent T-type calcium channel subunit alpha-1I (Homo sapiens) (UniProt Q9P0X4)
Assay: inhibitors of CACNA1I calcium current – automated patch clamp, HEK293 cells, selectivity assay for Cav3.2 inhibitor project, dose response (AID 504425)
Settings: HEK293 Cav3.3, automated patch clamp current; for current change, negative = inhibition: at 30 µM (top of the series)
Procedure, shortened: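 Evaluation: % current change relative to pre-compound current in each well / Material: Cav3.3 calcium channel stably expressed in HEK293 cells / Probe or stimulus: voltage step, -100 mV to -30 mV, 1 s / Times: compound exposure 3 min / Measured by: automated perforated patch clamp current recording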

Chain of Voltage-dependent T-type calcium channel subunit alpha-1I (Homo sapiens) (Q9P0X4 whole entry, looked up): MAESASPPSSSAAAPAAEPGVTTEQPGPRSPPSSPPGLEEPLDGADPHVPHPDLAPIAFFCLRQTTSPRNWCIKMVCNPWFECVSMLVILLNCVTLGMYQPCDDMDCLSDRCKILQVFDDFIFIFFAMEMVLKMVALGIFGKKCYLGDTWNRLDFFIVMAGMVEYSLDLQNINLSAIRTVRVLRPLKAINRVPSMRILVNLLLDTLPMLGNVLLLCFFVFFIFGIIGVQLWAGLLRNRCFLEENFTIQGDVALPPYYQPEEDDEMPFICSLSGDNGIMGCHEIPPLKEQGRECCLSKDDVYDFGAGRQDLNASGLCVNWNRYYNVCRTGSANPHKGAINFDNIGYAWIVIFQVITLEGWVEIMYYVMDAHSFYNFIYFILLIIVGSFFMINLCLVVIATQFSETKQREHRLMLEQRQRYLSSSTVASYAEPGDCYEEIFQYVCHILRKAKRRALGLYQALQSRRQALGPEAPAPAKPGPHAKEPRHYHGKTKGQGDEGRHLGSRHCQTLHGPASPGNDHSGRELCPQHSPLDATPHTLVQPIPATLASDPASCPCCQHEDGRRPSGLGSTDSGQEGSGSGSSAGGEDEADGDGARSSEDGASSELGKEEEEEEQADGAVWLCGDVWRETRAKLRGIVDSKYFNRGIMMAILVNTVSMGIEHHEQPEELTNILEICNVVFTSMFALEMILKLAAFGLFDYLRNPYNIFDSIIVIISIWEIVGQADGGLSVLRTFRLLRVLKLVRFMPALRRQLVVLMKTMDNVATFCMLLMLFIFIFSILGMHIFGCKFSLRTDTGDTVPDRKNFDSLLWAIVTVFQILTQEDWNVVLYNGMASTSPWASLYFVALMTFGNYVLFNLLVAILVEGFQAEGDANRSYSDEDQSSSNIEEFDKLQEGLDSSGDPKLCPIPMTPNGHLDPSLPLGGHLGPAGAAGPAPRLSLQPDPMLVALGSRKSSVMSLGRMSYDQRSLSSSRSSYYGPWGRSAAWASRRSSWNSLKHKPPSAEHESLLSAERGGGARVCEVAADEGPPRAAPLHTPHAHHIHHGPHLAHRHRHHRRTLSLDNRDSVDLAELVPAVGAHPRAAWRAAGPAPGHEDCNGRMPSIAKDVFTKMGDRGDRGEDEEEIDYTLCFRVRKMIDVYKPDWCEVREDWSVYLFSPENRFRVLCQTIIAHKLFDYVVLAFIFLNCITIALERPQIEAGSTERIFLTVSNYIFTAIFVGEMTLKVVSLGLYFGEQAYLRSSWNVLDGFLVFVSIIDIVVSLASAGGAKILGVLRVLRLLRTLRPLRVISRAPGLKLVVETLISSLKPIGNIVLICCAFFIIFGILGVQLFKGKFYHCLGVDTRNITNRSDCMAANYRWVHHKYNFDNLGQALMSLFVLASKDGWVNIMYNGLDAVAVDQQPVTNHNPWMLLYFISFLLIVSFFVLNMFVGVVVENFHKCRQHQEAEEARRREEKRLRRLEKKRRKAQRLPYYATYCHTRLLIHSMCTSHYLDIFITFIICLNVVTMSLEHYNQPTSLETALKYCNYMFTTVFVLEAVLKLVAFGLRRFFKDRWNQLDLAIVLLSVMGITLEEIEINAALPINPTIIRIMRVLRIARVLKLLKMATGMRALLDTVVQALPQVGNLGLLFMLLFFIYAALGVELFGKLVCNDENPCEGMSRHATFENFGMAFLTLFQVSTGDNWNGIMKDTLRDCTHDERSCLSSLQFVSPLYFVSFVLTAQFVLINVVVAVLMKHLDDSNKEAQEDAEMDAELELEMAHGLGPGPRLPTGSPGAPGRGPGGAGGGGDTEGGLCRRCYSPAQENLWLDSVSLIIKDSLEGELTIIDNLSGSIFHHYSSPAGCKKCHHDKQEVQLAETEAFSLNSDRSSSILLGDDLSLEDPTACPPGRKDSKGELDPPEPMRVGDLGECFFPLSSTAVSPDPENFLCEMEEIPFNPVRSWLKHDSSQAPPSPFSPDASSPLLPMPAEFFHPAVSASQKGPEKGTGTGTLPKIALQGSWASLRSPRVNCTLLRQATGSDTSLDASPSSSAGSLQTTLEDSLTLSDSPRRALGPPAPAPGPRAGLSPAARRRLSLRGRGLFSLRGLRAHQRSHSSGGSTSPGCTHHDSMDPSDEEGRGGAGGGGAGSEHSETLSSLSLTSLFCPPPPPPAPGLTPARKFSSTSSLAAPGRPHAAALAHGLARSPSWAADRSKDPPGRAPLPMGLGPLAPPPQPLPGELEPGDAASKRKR

SMILES	current change, negative = inhibition	IC50
CC(C)(C)Cc1nnc(NC(=O)COc2ccc(Cl)cc2Cl)o1	inactive	
Cc1ccc(-c2nnc(NC(=O)COc3ccc(F)cc3Cl)o2)cc1C	inactive	
O=C(COc1ccc(F)cc1Cl)Nc1nnc(-c2ccc(F)c(F)c2)o1		11 µM
CC(C)(C)CCN1C[C@@H]2C(CNC(=O)c3cc(Cl)cc(Cl)c3)[C@@H]2C1 (some centres undefined)		0.275 µM
